{"source": "PubChem BioAssay", "note": "Activity calls are given as the source filed them.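 How the source made its calls, unless noted: active means viability at or under a set limit in both replicates, limit being median viability minus 3 SD (cut at about 48% in these data, passing the limit was not always enough); inconclusive means at or under the limit in just one replicate; inactive means at or above the limit in both replicates.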", "data": [{"assay": "HUVEC growth inhibition – cell-based, human, primary screen (AID 575;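 active means viability at or below 30% in both replicate assays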;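 further: 100% = median of untreated cell wells with 0.1% DMSO on each plate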)", "conditions": "HUVEC proliferation, CellTiter-Glo luminescence, 72 h; at 10 µM; active compounds read low", "summary_of_the_method": "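Test system: HUVEC primary cells. Quantity: 1250 endothelial cells in each well. Dosing: single-point 10 µM, DMSO 0.1% final. Incubation: 72 h treatment at 37 °C. Measured by: CTG luminescence. Control set: DMSO cell controls and MePR drug controls. Plate: collagen-coated 384-well format.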", "values": [{"smiles": "COCC(=O)N(Cc1ccccc1)c1ccccn1", "viability": "83.3% (inactive)"}, {"smiles": "Nc1cc(C(=O)O)ccc1Nc1ccccc1", "viability": "86.8% (inactive)"}, {"smiles": "O=C1c2ccccc2C(=O)N1CCC(=O)N1CCc2ccccc21", "viability": "101% (inactive)"}, {"smiles": "Cc1cc(C)n(Cc2nc3ccccc3n2C)n1", "viability": "92.9% (inactive)"}, {"smiles": "CC(C)c1ccc(NC(=O)C2CC(=O)N(C(C)C)C2)cc1", "note": "(configuration not stated)", "viability": "89.2% (inactive)"}, {"smiles": "CSc1nsc(SCC(=O)N2CCc3ccccc32)n1", "viability": "98.6% (inactive)"}, {"smiles": "CC(Sc1nnc(-c2cc3ccccc3o2)n1-c1ccccc1)C(=O)O", "note": "(configuration not stated)", "viability": "90.9% (inactive)"}]}, {"assay": "H69AR cell proliferation blockers – human, duplicate replicates, primary screen (AID 580);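 further: 100% = mean luminescence of untreated wells and 0% = no signal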", "conditions": "H69AR lung tumor cells viability, ATP luminescence, 72 h; at 10 µM; active compounds read low", "values": [{"smiles": "CCOC(=O)C1CCCN(C(=O)c2cccs2)C1", "note": "(configuration not stated)", "viability": "98.3% (inactive)"}, {"smiles": "O=C(CSc1nnc(-c2ccccc2)o1)N1CCN(c2ccccc2)CC1", "viability": "98.3% (inactive)"}, {"smiles": "CCOC(=O)N1CCN(C(=O)Nc2ccc3oc(C)nc3c2)CC1", "viability": "93.2% (inactive)"}, {"smiles": "O=C(CSc1nc2ccccc2o1)N1CCN(c2ccc(Cl)cc2)CC1", "viability": "87.4% (inactive)"}, {"smiles": "CCCC(=O)N1CCN(c2ccc(NC(=O)c3ccc(Br)o3)cc2)CC1", "viability": "104% (inactive)"}, {"smiles": "COC(=O)c1[nH]c(C)c(/C(O)=C2\\C(=O)C(=O)N(CCCN3CCOCC3)C2c2ccccn2)c1C", "note": "(configuration not stated)", "viability": "104% (inactive)"}, {"smiles": "CCn1c(CSc2nc(C)cc(C)n2)nnc1SCC(=O)Nc1ccccc1", "viability": "89.5% (inactive)"}, {"smiles": "CN(C)c1oc(-c2ccccc2Cl)nc1C#N", "viability": "94.9% (inactive)"}, {"smiles": "Cc1ccccc1C(=O)N1CCC(C(=O)Nc2ccc(S(=O)(=O)N3CCCC3)cc2)CC1", "viability": "78.8% (inactive)"}, {"smiles": "Cc1ccc(-c2[nH]nc3c2C(c2ccoc2)C(C#N)=C(N)O3)cc1C", "note": "(configuration not stated)", "viability": "86.7% (inactive)"}, {"smiles": "CCOC(=O)CN(C)Cc1c[nH]c2ccccc12", "viability": "87.1% (inactive)"}, {"smiles": "Cc1cccc(-n2ncc3c(NCc4ccccn4)ncnc32)c1", "viability": "89.6% (inactive)"}, {"smiles": "CCCCOc1ccc(C(=O)Nc2ccc(N3CCN(C(=O)C(C)C)CC3)cc2)cc1", "viability": "75% (inactive)"}, {"smiles": "COc1ccc(N(CC(=O)Nc2ccc(F)c(Cl)c2)S(=O)(=O)c2c(C)noc2C)cc1", "viability": "81.5% (inactive)"}, {"smiles": "O=C(c1ccc(-c2ccccc2)cc1)N1CCC(C(=O)N2CCCC2)CC1", "viability": "104% (inactive)"}, {"smiles": "COc1ccccc1NC1=NC2(CCCC2)N=C(N)N1", "viability": "99.7% (inactive)"}, {"smiles": "c1ccc(OCc2nc3ccccc3[nH]2)cc1", "viability": "92.2% (inactive)"}, {"smiles": "CS(=O)(=O)N(CC(=O)NC1CC1)c1cccc(F)c1", "viability": "90% (inactive)"}, {"smiles": "O=C(NCc1ccco1)C1Cc2ccccc2CN1S(=O)(=O)c1ccccc1F", "note": "(configuration not stated)", "viability": "25.3% (active)"}, {"smiles": "Oc1cccc2ccc(Nc3ccccn3)nc12", "viability": "1.99% (active)"}, {"smiles": "Cc1ccccc1NS(=O)(=O)c1ccc(NC(=O)c2ccco2)cc1", "viability": "89.2% (inactive)"}, {"smiles": "CC(=O)c1c(C)[nH]c(C(=O)NC2=NCCS2)c1C", "viability": "99.8% (inactive)"}, {"smiles": "Nc1nc(SCc2ccc(Cl)cc2Cl)n[nH]1", "viability": "92.5% (inactive)"}, {"smiles": "O=C(Nc1ccccc1C(=O)N1CCOCC1)c1ccncc1", "viability": "101% (inactive)"}, {"smiles": "O=C1c2cccnc2C(=O)N1c1cccc(-c2nc3ccccc3o2)c1", "viability": "92.9% (inactive)"}, {"smiles": "CCOc1ccc(N(C)S(=O)(=O)c2ccc3[nH]cc(C(=O)NCC4CCCO4)c(=O)c3c2)cc1", "note": "(configuration not stated)", "viability": "87.9% (inactive)"}, {"smiles": "Cc1cc(=O)oc2c(CN3CCN(C)CC3)c(O)c(Cl)cc12", "viability": "90.7% (inactive)"}, {"smiles": "Cn1c(=O)c2ccccc2n(Cc2ccccc2F)c1=O", "viability": "85.2% (inactive)"}, {"smiles": "COc1ccc(OC)c(-c2nc3c(C)n[nH]c(=O)c3[nH]2)c1", "viability": "69.5% (inactive)"}, {"smiles": "COc1ccc(CN(C(=O)CSc2nnc(-c3ccccc3F)o2)c2ccc(F)cc2)cc1", "viability": "101% (inactive)"}, {"smiles": "COc1ccccc1C(=O)Nc1c2c(nn1-c1cccc(C)c1C)CS(=O)(=O)C2", "viability": "95.2% (inactive)"}, {"smiles": "Cc1cccc(NC(=O)CCn2ccnc2C)c1", "viability": "92.3% (inactive)"}, {"smiles": "O=c1oc(-c2ccco2)nc2ccccc12", "viability": "91% (inactive)"}, {"smiles": "COCC(=O)N(Cc1ccccc1)c1ccccn1", "viability": "90.1% (inactive)"}, {"smiles": "Nc1cc(C(=O)O)ccc1Nc1ccccc1", "viability": "111% (inactive)"}, {"smiles": "O=C1c2ccccc2C(=O)N1CCC(=O)N1CCc2ccccc21", "viability": "87.3% (inactive)"}, {"smiles": "Cc1cc(C)n(Cc2nc3ccccc3n2C)n1", "viability": "99% (inactive)"}, {"smiles": "CC(C)c1ccc(NC(=O)C2CC(=O)N(C(C)C)C2)cc1", "note": "(configuration not stated)", "viability": "90.8% (inactive)"}, {"smiles": "CSc1nsc(SCC(=O)N2CCc3ccccc32)n1", "viability": "96.8% (inactive)"}, {"smiles": "CC(Sc1nnc(-c2cc3ccccc3o2)n1-c1ccccc1)C(=O)O", "note": "(configuration not stated)", "viability": "95.1% (inactive)"}]}]}
